This passage reports MIC results from ChEMBL document CHEMBL5331111, “Synthetic Biology Facilitates Semisynthetic Development of Type V Glycopeptide Antibiotics Targeting Vancomycin-Resistant Enterococcus” (J Med Chem, 2023).

≈ marks a conversion by molar mass, not a printed value.

This assay has as its system Mycobacterium tuberculosis variant bovis. Briefly: Antimycobacterial activity against Mycobacterium bovis BCG Pasteur ATCC 35734 assessed as inhibition of bacterial growth measured after 7 days by resazurin dye based analysis. In kind it is functional. Conditions: BCG Pasteur ATCC 35734, 168 h, time 7 day. The method, boiled down:
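Strains grown in 7H9 broth with 0.2% glycerol, 10% OADC and 0.05% Tween-80. Inoculum was about 5 × 10^5 CFU/mL, checked by plating on 7H10/OADC agar to be 3–8 × 10^5. Read at 2 days for M. smegmatis and 7 days for M. tuberculosis H37Ra, M. bovis and M. avium. Resazurin 30 μg/mL was then added for one further day. Values are averages of at least two experiments.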
As for `CN1C(=O)[C@@H]2NC(=O)[C@@H]3NC(=O)[C@@H](c4ccc(O)cc4)NC(=O)[C@H](NC(=O)C(N)c4ccc(O)cc4)Cc4c[nH]c5cc(ccc45)-c4cc3cc(c4O)Oc3ccc(cc3)C[C@H]1C(=O)N[C@@H](C(=O)O)c1ccc(O)c(c1)Oc1ccc2cc1` (stereo partly drawn), the MIC is 8 µg/mL (≈ 7.14 µM).

As for `CN1C(=O)[C@@H](c2cc(Cl)c(O)c(Cl)c2)NC(=O)[C@@H]2NC(=O)[C@@H](c3cc(Cl)c(O)c(Cl)c3)NC(=O)[C@H](NC(=O)C(=O)c3cc(Cl)c(O)c(Cl)c3)Cc3c[nH]c4cc(ccc34)-c3cc2cc(c3O)Oc2ccc(cc2)C[C@H]1C(=O)N[C@@H](C(=O)O)c1ccc(O)cc1` [ISOCOMPLESTATIN], the MIC came to 64 µg/mL (≈ 48.2 µM).

For the compound `NNC(=O)c1ccncc1` [ISONIAZID], the MIC was 0.13 µg/mL (≈ 0.948 µM).
